Assay results reported in publication PMC11327602 (Heliyon, 2024).
Values joined by “and” are separate entries in the source; they are usually repeats but may differ in a detail not shown here. Equal values may be shown once.

Legend:
[1] = DPPH free radical scavenging activity; conditions: for IC50: read-out: DPPH scavenging IC50
[2] = target: Bacillus Pasteurii urease (Sporosarcina pasteurii, UniProt P41020); test: Urease inhibition assay; format: biochemical; conditions: Enzyme (SEM ±) B.P Urease, IC50, mean ± SEM, 3 experiments
Chain of Bacillus Pasteurii urease (P41020 whole entry): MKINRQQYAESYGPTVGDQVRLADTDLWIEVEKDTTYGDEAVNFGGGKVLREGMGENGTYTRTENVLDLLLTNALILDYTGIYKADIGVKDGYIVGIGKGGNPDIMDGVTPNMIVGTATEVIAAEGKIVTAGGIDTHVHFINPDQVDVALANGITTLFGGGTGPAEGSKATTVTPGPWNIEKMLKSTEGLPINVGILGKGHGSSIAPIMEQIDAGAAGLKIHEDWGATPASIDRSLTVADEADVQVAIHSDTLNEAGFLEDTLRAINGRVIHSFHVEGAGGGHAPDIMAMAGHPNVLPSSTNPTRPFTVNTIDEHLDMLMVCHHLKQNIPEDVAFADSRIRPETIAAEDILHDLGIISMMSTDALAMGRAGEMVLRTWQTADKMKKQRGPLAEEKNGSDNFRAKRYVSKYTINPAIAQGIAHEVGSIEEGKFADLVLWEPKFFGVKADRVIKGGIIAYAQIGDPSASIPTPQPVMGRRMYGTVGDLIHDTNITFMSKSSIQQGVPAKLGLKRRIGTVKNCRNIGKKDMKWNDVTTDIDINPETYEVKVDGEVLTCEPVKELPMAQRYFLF
Chain of Bacillus Pasteurii urease (P41021 whole entry partner): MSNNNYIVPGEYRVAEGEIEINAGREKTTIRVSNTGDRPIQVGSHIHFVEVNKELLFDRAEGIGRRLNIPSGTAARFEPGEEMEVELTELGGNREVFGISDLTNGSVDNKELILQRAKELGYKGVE
Chain of Bacillus Pasteurii urease (P41022 whole entry partner): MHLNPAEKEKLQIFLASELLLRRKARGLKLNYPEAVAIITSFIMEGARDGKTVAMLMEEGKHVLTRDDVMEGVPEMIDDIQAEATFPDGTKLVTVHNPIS

[3] = Superoxide anion scavenging assay; conditions: for IC50: read-out: superoxide anion scavenging IC50
ABTS method = conditions: for IC50: read-out: ABTS scavenging IC50
jack bean urease = jack bean urease (Canavalia ensiformis, UniProt P07374); test: Urease inhibition assay; format: biochemical; conditions: for IC50: Enzyme (SEM ±) J.B Urease, IC50, mean ± SEM, 3 experiments
Chain of jack bean urease (P07374 whole entry, looked up): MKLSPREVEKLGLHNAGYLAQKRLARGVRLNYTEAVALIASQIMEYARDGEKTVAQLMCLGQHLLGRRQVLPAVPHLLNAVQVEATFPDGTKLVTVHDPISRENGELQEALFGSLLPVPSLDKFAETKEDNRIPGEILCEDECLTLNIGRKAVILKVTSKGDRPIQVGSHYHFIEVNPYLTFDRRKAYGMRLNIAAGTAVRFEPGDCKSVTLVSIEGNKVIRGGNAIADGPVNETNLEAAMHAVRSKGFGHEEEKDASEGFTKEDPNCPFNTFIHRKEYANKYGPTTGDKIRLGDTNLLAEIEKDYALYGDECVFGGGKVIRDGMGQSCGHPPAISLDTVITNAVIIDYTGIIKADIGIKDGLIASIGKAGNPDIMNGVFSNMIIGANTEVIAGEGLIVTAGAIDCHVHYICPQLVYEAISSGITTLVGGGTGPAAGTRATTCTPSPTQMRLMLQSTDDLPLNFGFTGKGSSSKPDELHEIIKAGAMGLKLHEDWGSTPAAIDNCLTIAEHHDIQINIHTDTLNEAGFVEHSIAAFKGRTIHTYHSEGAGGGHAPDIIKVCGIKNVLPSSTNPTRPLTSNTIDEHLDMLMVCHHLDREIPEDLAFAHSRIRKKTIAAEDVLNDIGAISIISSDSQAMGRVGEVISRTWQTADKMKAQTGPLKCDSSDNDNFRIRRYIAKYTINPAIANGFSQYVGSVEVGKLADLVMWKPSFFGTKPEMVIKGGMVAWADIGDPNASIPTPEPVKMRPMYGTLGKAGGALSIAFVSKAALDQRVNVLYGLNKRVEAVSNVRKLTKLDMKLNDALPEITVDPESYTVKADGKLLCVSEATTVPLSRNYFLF

α-Glucosidase = α-Glucosidase (Saccharomyces cerevisiae, UniProt P53341); test: α-Glucosidase inhibition assay; format: biochemical
Chain of α-Glucosidase (P53341 whole entry): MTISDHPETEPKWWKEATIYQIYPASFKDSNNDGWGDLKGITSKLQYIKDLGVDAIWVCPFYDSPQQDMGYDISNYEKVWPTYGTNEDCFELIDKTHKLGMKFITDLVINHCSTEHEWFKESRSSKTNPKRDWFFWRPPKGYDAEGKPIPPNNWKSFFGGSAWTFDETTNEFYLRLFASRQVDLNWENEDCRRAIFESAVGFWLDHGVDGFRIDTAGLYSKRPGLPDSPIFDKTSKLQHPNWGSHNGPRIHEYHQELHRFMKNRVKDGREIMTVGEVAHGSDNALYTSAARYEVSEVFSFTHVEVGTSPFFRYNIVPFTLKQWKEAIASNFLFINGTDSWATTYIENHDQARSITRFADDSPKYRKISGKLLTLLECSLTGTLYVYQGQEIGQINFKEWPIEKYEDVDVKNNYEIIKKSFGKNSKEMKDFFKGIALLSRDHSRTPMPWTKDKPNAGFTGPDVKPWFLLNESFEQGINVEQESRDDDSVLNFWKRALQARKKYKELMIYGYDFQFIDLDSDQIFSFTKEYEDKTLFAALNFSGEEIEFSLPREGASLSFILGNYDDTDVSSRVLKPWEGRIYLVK
Summary of the method: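 Test compound (200–800 μg/mL) pre-incubated 5 min at 37 °C with 2 % w/v starch (sucrose) solution in 0.2 M Tris buffer, pH 8.0. 5 mM p-nitrophenyl-α-D-glucopyranoside added intermittently, then α-glucosidase (1 U/mL), 40 min at 35 °C. Stopped with […]; absorbance read at 405 nm. % inhibition = (control − sample)/control × 100; samples above 50 % taken to IC50.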

Row | SMILES | DPPH % Scavenging ([1]; 25 μM) | DPPH % Scavenging ([1]; 50 μM) | DPPH % Scavenging ([1]; 75 μM) | DPPH % Scavenging ([1]; 100 μM) | IC50 [1] | IC50 [2] | superoxide anion % scavenging ([3]; 25 μM) | superoxide anion % scavenging ([3]; 50 μM) | superoxide anion % scavenging ([3]; 75 μM) | superoxide anion % scavenging ([3]; 100 μM) | IC50 [3] | ABTS % Scavenging (ABTS method; 10 μM) | ABTS % Scavenging (ABTS method; 20 μM) | ABTS % Scavenging (ABTS method; 30 μM) | ABTS % Scavenging (ABTS method; 40 μM) | ABTS % Scavenging (ABTS method; 50 μM) | IC50 (ABTS method) | Types of inhibition (urease) (jack bean urease) | IC50 (jack bean urease) | Type of Inhibition (α-glucosidase and α-amylase) (α-Glucosidase) | also measured
1 | CN(c1nccs1)S(=O)(=O)c1ccccc1 [Compound 36, N-Methyl-N-(thiazol-2-yl)benzenesulfonamide] | 25.3 ± 0.07% | 65.5 ± 0.12% | 88.3 ± 0.11% | 93.8 ± 0.09% | ~49.3 µM and 49.3 µM | 17.06 ± 0.03 µM | 20.6 ± 0.11% | 43.6 ± 0.12% | 65.1 ± 0.5% | 87.5 ± 0.08% | 57.1 ± 0.09 µM | 23.2 ± 0.11% | 37.5 ± 0.2% | 48.3 ± 0.21% | 65.5 ± 0.01% | 87.5 ± 0.05% | 45.07 ± 0.09 µM | Competitive | 14.06 ± 0.03 µM | Non-competitive | inhibition against both enzymes (α-glucosidase and α-amylase), in words (α-Glucosidase): weak inhibition
2 | CN(c1nccs1)S(=O)(=O)c1ccc(Br)cc1 [Compound 35, 4-Bromo-N-methyl-N-(thiazol-2-yl)benzenesulfonamide] | 28.1 ± 0.04% | 34.4 ± 0.8% | 61.5 ± 0.03% | 89.1 ± 0.6% | 53.1 ± 0.11 µM | 20.21 ± 0.19 µM | 27 ± 0.12% | 53 ± 0.05% | 64 ± 0.04% | 89 ± 0.28% | ~38 µM and 38 µM | 33.02 ± 0.08% | 31.05 ± 0.01% | 43.01 ± 0.03% | 62.2 ± 0.09% | 105.13 ± 0.11% | 38.01 ± 0.13 µM | Competitive | 18.7 µM | Competitive | inhibition against both enzymes (α-glucosidase and α-amylase), in words (α-Glucosidase): weak inhibition
3 | O=S(=O)(c1ccc(Cl)cc1)N(Cc1ccccc1)c1nccs1 [Compound 23, N-benzyl-4-chloro-N-(thiazol-2-yl)benzenesulfonamide] | 32.6 ± 0.21% | 57.3 ± 0.01% | 70.5 ± 0.16% | 93.05 ± 0.32% | 49.15 ± 0.05 µM | 28.02 ± 0.07 µM | 39 ± 0.3% | 60 ± 0.56% | 89 ± 0.07% | 103 ± 0.19% | 47 ± 0.11 µM | 19.5 ± 0.05% | 39.5 ± 0.24% | 55.13 ± 0.13% | 76.01 ± 0.5% | 93.03 ± 0.31% | 30.01 ± 0.11 µM | Non-competitive | 25.1 ± 0.28 µM | Non-competitive | –
4 | C=CCN(c1nccs1)S(=O)(=O)c1ccc([N+](=O)[O-])cc1 [Compound 32, N-Allyl-4-nitro-N-(thiazol-2-yl)benzenesulfonamide] | 39.2 ± 0.2% | 53.5 ± 0.3% | 64.4 ± 0.01% | 88.2 ± 0.2% | 46.2 ± 0.01 µM | 57.89 ± 0.18 µM | 15 ± 0.05% | 32 ± 0.02% | 67 ± 0.11% | 97 ± 0.51% | 49 ± 0.12 µM | 12.02 ± 0.03% | 25.03 ± 0.01% | 49.01 ± 0.09% | 75.03 ± 0.02% | 94.06 ± 0.21% | 31.01 ± 0.09 µM | Non-competitive | 52.1 ± 1.12 µM | Non-competitive | inhibition against both enzymes (J.B. and B.P urease), in words (jack bean urease): weak inhibition
5 | CN(c1nccs1)S(=O)(=O)c1ccc(F)cc1 [Compound 38, 4-Fluoro-N-methyl-N-(thiazol-2-yl)benzenesulfonamide] | 21.3 ± 0.11% | 67.3 ± 0.2% | 89.3 ± 0.05% | 95.01 ± 0.9% | 69.5 ± 0.1 µM | 27.15 ± 0.14 µM | 31.5 ± 0.11% | 45.01 ± 0.5% | 55.7 ± 0.5% | 92.5 ± 0.03% | 67.6 ± 0.93 µM | 13.2 ± 0.91% | 35.3 ± 0.42% | 41.2 ± 0.71% | 48.13 ± 0.11% | 79.3 ± 0.44% | 49.03 ± 0.15 µM | Competitive | 24.31 ± 0.18 µM | Non-competitive | –
6 | COc1ccc(S(=O)(=O)N(C)c2nccs2)cc1 [Compound 34, 4-Methoxy-N-methyl-N-(thiazol-2-yl)benzenesulfonamide] | 29.2 ± 0.01% | 69.6 ± 0.2% | 78.4 ± 0.2% | 94.8 ± 0.03% | 45.5 ± 0.05 µM | 18.7 µM | 18.2 ± 0.01% | 39.6 ± 0.2% | 69.4 ± 0.2% | 89.8 ± 0.03% | 52.1 ± 0.01 µM | 27.2 ± 0.01% | 35.6 ± 0.2% | 46.4 ± 0.2% | 69.8 ± 0.03% | 80.1 ± 0.08% | 47.1 µM | Competitive | 16 ± 0.21 µM | Non-competitive | inhibition against both enzymes (α-glucosidase and α-amylase), in words (α-Glucosidase): weak inhibition
7 | O=S(=O)(c1ccc(F)cc1)N(Cc1ccccc1)c1nccs1 [Compound 24, N-benzyl-4-fluoro-N-(thiazol-2-yl)benzenesulfonamide] | 21.3 ± 0.18% | 44.1 ± 0.55% | 75.1 ± 0.30% | 89.4 ± 0.35% | 62.5 ± 0.07 µM | 40.88 ± 0.26 µM | 33 ± 0.21% | 45 ± 0.35% | 84 ± 0.25% | 97 ± 0.15% | 59 ± 0.16 µM | 25.11 ± 0.11% | 33.6 ± 0.55% | 44.31 ± 0.17% | 48.23 ± 0.51% | 76.23 ± 0.22% | 42.12 ± 0.21 µM | Competitive | 32.11 ± 0.13 µM | Non-competitive | inhibition against both enzymes (α-glucosidase and α-amylase), in words (α-Glucosidase): weak inhibition
8 | CN(c1nccs1)S(=O)(=O)c1ccc([N+](=O)[O-])cc1 [Compound 39, N-Methyl-4-nitro-N-(thiazol-2-yl)benzenesulfonamide] | 15.04 ± 0.05% | 55.02 ± 0.08% | 77.08 ± 0.11% | 91.01 ± 0.34% | 43.02 ± 0.13 µM | 43.71 ± 0.13 µM | 22.2 ± 0.01% | 48.5 ± 0.17% | 71.4 ± 0.34% | 93.8 ± 0.11% | 54.1 ± 0.55 µM | 24.02 ± 0.05% | 39.01 ± 0.3% | 47.06 ± 0.1% | 72.11 ± 0.09% | 102.03 ± 0.01% | 36.09 ± 0.15 µM | Non-competitive | 38.17 ± 0.01 µM | Non-competitive | inhibition against both enzymes (α-glucosidase and α-amylase), in words (α-Glucosidase): weak inhibition
